# Measurements of several laboratories.
# Lines come from different studies, so protocols differ.
# KCNU1: KCNU1 (Homo sapiens, UniProt A8MYU2)
# MAOB: Amine oxidase [flavin-containing] B (MAOB, Homo sapiens, UniProt P27338)
# Adora1: Adenosine receptor A1 (Adora1, Rattus norvegicus, UniProt P25099)
# CA9: Carbonic anhydrase 9 (CA9, Homo sapiens, UniProt Q16790)
# EDNRB: Endothelin receptor type B (EDNRB, Homo sapiens, UniProt P24530)
# CHRM4: Muscarinic acetylcholine receptor M4 (CHRM4, Homo sapiens, UniProt P08173)
SMILES,target,assay,system,setting,inhibition [%]
O=c1c2ccccc2c(Cc2ccc(Cl)cc2)nn1C1CCCNCC1 (stereo not drawn),KCNU1,"ion current, inhibitor, patch clamp",HEK293,10 µM,34
CN(C)C1CCN(CC#Cc2nn(C3CCCC3)c3nc(NCc4ccccc4)ncc23)C1 (stereo not drawn),"Serine/threonine-protein kinase 26 (STK26, Homo sapiens, UniProt Q9P289)","enzyme activity, inhibitor, FRET",,10 µM,78
O=C(Nc1ccc([N+](=O)[O-])cc1Cl)c1ccccc1,MAOB,"enzyme activity, inhibitor",,"1 µM, 20 min",25
C#CCN1CCCn2c1nc1c2c(=O)n(C)c(=O)n1C,Adora1,"ligand displacement, radioligand",,"25 µM, cell membranes",46
N#CC1CSc2[nH]c(=O)sc2C1c1cn(-c2ccccc2)nc1-c1ccc(Br)cc1 (stereo not drawn),CA9,"enzyme activity, inhibitor",,10 nM,28.9
O=C(Nc1ccc(C(F)(F)F)cc1C(F)(F)F)c1cc(Cl)ccc1O,MAOB,"enzyme activity, inhibitor",,"1 µM, 20 min",84
CCOC(=O)C1CSc2[nH]c(=O)sc2C1c1cn(-c2ccccc2)nc1-c1ccc(Cl)cc1 (stereo not drawn),CA9,"enzyme activity, inhibitor",,10 nM,12
CCCC(C)N1CCCn2c1nc1c2c(=O)n(C)c(=O)n1C (stereo not drawn),Adora1,"ligand displacement, radioligand",,"25 µM, cell membranes",19
Oc1cccc(Nc2nc(-c3ccc(F)cc3F)cs2)c1,EDNRB,cell-free assay,,10 µM,-4.3
CCOC(=O)C1CSc2[nH]c(=O)sc2C1c1cn(-c2ccccc2)nc1-c1ccc(Br)cc1 (stereo not drawn),CA9,"enzyme activity, inhibitor",,0.1 µM,42.2
COc1ccc(C=NNC(=O)Cn2cnc3ccccc32)c(O)c1,MAOB,"enzyme activity, inhibitor, fluorescence",,1 µM,65
CNC(=O)c1csc(Nc2cccc(C)n2)n1,MAOB,"enzyme activity, inhibitor, fluorescence",,30 µM,53
O=C(Nc1ccc(S(=O)(=O)N2CCC(Cl)CC2)cc1)c1ccc([N+](=O)[O-])o1,EDNRB,"ligand displacement, radioligand",,10 µM,3
CCOC(=O)C1CSc2[nH]c(=O)sc2C1c1cn(-c2ccccc2)nc1-c1ccc(OC)cc1 (stereo not drawn),CA9,"enzyme activity, inhibitor",,1 µM,71.4
CCC(C)N1CCCn2c1nc1c2c(=O)n(C)c(=O)n1C (stereo not drawn),Adora1,"ligand displacement, radioligand",,"25 µM, cell membranes",40
Cn1cnc(Br)c1C1=CN(c2ncnc3[nH]cnc23)CCS1,"Dual specificity tyrosine-phosphorylation-regulated kinase 4 (DYRK4, Homo sapiens, UniProt Q9NR20)","enzyme activity, inhibitor, radiometric",,2 µM,72.2
O=C(Nc1cc(Cl)cc(Cl)c1)c1cc(Cl)ccc1O,MAOB,"enzyme activity, inhibitor",,"1 µM, 20 min",0
CS(=O)(=O)Nc1cccc2cccnc12,"Lactoylglutathione lyase (GLO1, Homo sapiens, UniProt Q04760)","enzyme activity, inhibitor, absorbance",,50 µM,> 21
N=c1n(CCN2CCCCC2)c2ccccc2n1CC(O)c1cccc(Br)c1 (stereo not drawn),KCNU1,"ion current, inhibitor, patch clamp",HEK293,10 µM,17
Cc1cc([N+](=O)[O-])ccc1NC(=O)c1cc(Cl)ccc1O,MAOB,"enzyme activity, inhibitor",,"1 µM, 20 min",5
COc1cc(NC(C)=O)c(Cl)cc1C(=O)Nc1nccs1,CHRM4,cell-free assay,,10 µM,16.7
O=C(Nc1ccc(Br)cc1)c1ccccn1,MAOB,"enzyme activity, inhibitor",,"1 µM, 20 min",85
Cc1ccc(C(=O)Nc2ccc(S(=O)(=O)O)c3cc(S(=O)(=O)O)cc(S(=O)(=O)O)c23)cc1NC(=O)c1cccc(NC(=O)Nc2cccc(C(=O)Nc3cc(C(=O)Nc4ccc(S(=O)(=O)O)c5cc(S(=O)(=O)O)cc(S(=O)(=O)O)c45)ccc3C)c2)c1,"NAD-dependent protein deacylase sirtuin-5, mitochondrial (SIRT5, Homo sapiens, UniProt Q9NXA8)","enzyme activity, inhibitor",,1 mM,> 60
CCOC(=O)C1CSc2[nH]c(=O)sc2C1c1cn(-c2ccccc2)nc1-c1ccc(C)cc1 (stereo not drawn),CA9,"enzyme activity, inhibitor",,10 nM,18.9
CCCNc1nc2ccccc2n1Cc1ccc(Cl)cc1,CHRM4,ligand displacement,,10 µM,-7.49
O=C(c1ccc(Cl)cc1)N(Cc1ccccc1)C1CCCCC1,"Histamine H1 receptor (HRH1, Homo sapiens, UniProt P35367)",cell-free assay,,10 µM,-0.7
Cc1ccc(-c2nn(-c3ccccc3)cc2C2c3sc(=O)[nH]c3SC3C(=O)N(c4ccccc4)C(=O)C32)cc1 (stereo not drawn),CA9,"enzyme activity, inhibitor",,10 µM,77.9
COc1cc(N)ccc1NC(=O)c1ccccc1,MAOB,"enzyme activity, inhibitor",,"1 µM, 20 min",1
C=CN1CCCn2c1nc1c2c(=O)n(C)c(=O)n1C,Adora1,"ligand displacement, radioligand",,"25 µM, cell membranes",30
CCOc1ccc(C(=O)Nc2ccc(OC(F)(F)F)cc2)cc1OCC,MAOB,"enzyme activity, inhibitor",,"1 µM, 20 min",1
CCN(Cc1ccccc1C(F)(F)F)C(=O)C1CCN(S(=O)(=O)c2ccc3[nH]ncc3c2)CC1,EDNRB,"ligand displacement, radioligand",,10 µM,8
O=C1NC(=S)C(=Cc2cn(-c3ccccc3)nc2-c2ccc(Br)cc2)S1,CA9,"enzyme activity, inhibitor",,1 µM,66.2
N#Cc1ccc(NC(=O)c2ccc3c(c2)OCO3)cc1,MAOB,"enzyme activity, inhibitor",,"1 µM, 20 min",87
